According to ChEMBL document CHEMBL2396601, “Synthesis and antiprotozoal activity of dicationic m-terphenyl and 1,3-dipyridylbenzene derivatives” (J Med Chem, 2013):
The source made the active and inactive calls. No cut-off for these calls is given here.

Assays:
[1] = Selectivity index, ratio of IC50 for rat L6 cells to IC50 for Trypanosoma cruzi Tulahuen C2C4; format: toxicity, cell-based; details: read-out: Ratio IC50
Summary of the method: (§1)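 Selectivity index is IC50 against L6 rat myoblast cells divided by IC50 against the named parasite.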

L6 = assay: Cytotoxicity against rat L6 cells after 72 hrs by Alamar Blue assay; format: cell-based; details: L6, 72 h
Summary of the method: (§2)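 Uses T. b. rhodesiense STIB900, T. cruzi Tulahuen C2C4 LacZ intracellular amastigotes, or L6 rat myoblasts depending on line.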

[2] = Selectivity index, ratio of IC50 for rat L6 cells to IC50 for Plasmodium falciparum K1; format: toxicity, cell-based; details: L6 cells, read-out: Ratio IC50; summary of the method: as §1
[3] = tested on: Trypanosoma brucei rhodesiense; assay: Antiprotozoal activity against Trypanosoma brucei rhodesiense STIB900 infected in NMRI mouse assessed as reduction of parasitemia relapse at 5 mg/kg, ip qd for 4 days; format: functional, organism-based; set-up: dose 5 mg/kg
Summary of the method: (§3)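 Mouse model of acute (early) stage HAT with T. b. rhodesiense STIB900, groups of 4 mice. Amidines dosed intraperitoneally, 4 daily doses of 5 mg/kg or single doses; prodrugs dosed orally, 4 daily doses of 25 mg/kg. Cure means survival to 60 days after infection with no parasitemia relapse. Mean survival days counts all mice, with cured mice scored as >60 days.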

[4] = tested on: Trypanosoma brucei rhodesiense; assay: Antiprotozoal activity against Trypanosoma brucei rhodesiense STIB900 infected in NMRI mouse assessed as host mean survival days at 10 mg/kg, ip; format: functional; details: route intraperitoneal
Summary of the method: (§4)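 Acute-stage HAT mouse model infected with STIB900. Cure means survival to 60 days after infection with no parasitemia relapse. Mean survival days are counted from infection and use every mouse: relapsed mice, plus cured mice entered as >60 days.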

[5] = Selectivity index, ratio of IC50 for rat L6 cells to IC50 for Trypanosoma brucei rhodesiense STIB900; format: toxicity, cell-based; details: L6 cells, read-out: Ratio IC50; summary of the method: as §1
[6] = tested on: Trypanosoma brucei rhodesiense; assay: Antiprotozoal activity against Trypanosoma brucei rhodesiense STIB900 infected in NMRI mouse assessed as host mean survival days at 5 mg/kg, ip qd for 4 days; format: functional; details: route intraperitoneal; summary of the method: as §4
[7] = tested on: Trypanosoma brucei rhodesiense; assay: Antiprotozoal activity against Trypanosoma brucei rhodesiense STIB900 infected in NMRI mouse assessed as reduction of parasitemia relapse at 10 mg/kg, ip; format: functional, organism-based; set-up: dose 10 mg/kg; summary of the method: as §3
Trypanosoma cruzi = assay: Antiprotozoal activity against intracellular amastigote form of Trypanosoma cruzi Tulahuen C2C4 expressing LacZ infected in rat L6 cells after 48 hrs; format: functional, organism-based; details: Tulahuen C2C4, L6, 48 h; summary of the method: as §2
Plasmodium falciparum = assay: Antiprotozoal activity against chloroquine-resistant Plasmodium falciparum K1 after 48 hrs by [3H]-hypoxanthine incorporation assay; format: functional, organism-based
[8] = tested on: Trypanosoma brucei rhodesiense; assay: Antiprotozoal activity against Trypanosoma brucei rhodesiense STIB900 after 72 hrs by Alamar Blue assay; format: functional, organism-based; summary of the method: as §2
Mus musculus [9] = assay: Toxicity in BALB/c mouse assessed as hyperactivity measured after first dose at 30 mg/kg, ip qd for 5 days; format: organism-based; set-up: dose 30 mg/kg, route intraperitoneal; details: in vivo, 120 h
Summary of the method: (§5)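 Tolerability check before efficacy testing in uninfected BALB/c mice, groups of two, given 30 mg/kg ip daily for five days. Watched for overt toxicity signs such as tremors and hyperactivity after each dose. Mice showing adverse effects were euthanized.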

Leishmania amazonensis = assay: Antiprotozoal activity against intracellular amastigote form of Leishmania amazonensis infected in CD1 mouse macrophages after 72 hrs by […]; format: functional, organism-based
[10] = Selectivity index, ratio of IC50 for rat L6 cells to IC50 for Leishmania amazonensis; format: toxicity, cell-based; details: read-out: Ratio IC50; summary of the method: as §1
Mus musculus [11] = assay: Toxicity in BALB/c mouse assessed as tremors measured after second dose at 30 mg/kg, ip qd for 5 days; format: organism-based; set-up: dose 30 mg/kg, route intraperitoneal; details: in vivo, 120 h; summary of the method: as §5
[12] = tested on: Trypanosoma brucei rhodesiense; assay: Antiprotozoal activity against Trypanosoma brucei rhodesiense STIB900 infected in NMRI mouse assessed as host mean survival days at 25 mg/kg, po qd for 4 days; format: functional; summary of the method: as §4
[13] = tested on: Trypanosoma brucei rhodesiense; assay: Antiprotozoal activity against Trypanosoma brucei rhodesiense STIB900 infected in NMRI mouse assessed as reduction of parasitemia relapse at 25 mg/kg, po qd for 4 days; format: functional, organism-based; set-up: dose 25 mg/kg; summary of the method: as §3
Leishmania donovani [14] = assay: Antiprotozoal activity against Leishmania donovani promastigotes infected in BALB/c mouse assessed as inhibition of liver parasitemia at 10 mg/kg, po qd for 5 days; format: functional; details: 120 h
Summary of the method: (§6)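 L. donovani-infected BALB/c mice dosed daily for 5 days, 30 mg/kg ip or 10 mg/kg orally, depending on line.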

Mus musculus [15] = assay: Toxicity in BALB/c mouse assessed as mortality at 30 mg/kg, ip qd for 5 days; format: organism-based; set-up: dose 30 mg/kg, route intraperitoneal; details: in vivo, 120 h
Leishmania donovani [16] = assay: Antiprotozoal activity against Leishmania donovani promastigotes infected in BALB/c mouse assessed as inhibition of liver parasitemia at 30 mg/kg, ip qd for 5 days; format: functional; details: 120 h, route intraperitoneal; summary of the method: as §6
[17] = tested on: Trypanosoma brucei rhodesiense; assay: Antiprotozoal activity against Trypanosoma brucei rhodesiense STIB900 infected in NMRI mouse assessed as reduction of parasitemia relapse at 5 mg/kg, ip; format: functional, organism-based; set-up: dose 5 mg/kg; summary of the method: as §3
[18] = tested on: Trypanosoma brucei rhodesiense; assay: Antiprotozoal activity against Trypanosoma brucei rhodesiense STIB900 infected in NMRI mouse assessed as host mean survival days at 5 mg/kg, ip; format: functional; details: route intraperitoneal; summary of the method: as §4
[19] = Trypanosoma brucei, STIB900, 72 h

Compound	selectivity ratio [1]	IC50 (L6) [µM]	selectivity ratio [2]	selectivity ratio [5]	IC50 (Trypanosoma cruzi) [µM]	IC50 (Plasmodium falciparum; Plasmodium falciparum, K1) [nM]	IC50 [8, 19] [nM]	MSD [12] [days]	further results
Cl.Cl.N=C(N)c1ccc(-c2cccc(-c3ccc(C(=N)N)cc3)c2)cc1	< 1	31.2	1280	8490	71.6	24	4		Activity [3]: Active; MSD [4]: >60 days; MSD [6]: >60 days; Activity [7]: Active
Cl.Cl.N=C(Nc1ccc(-c2cccc(-c3cccc(NC(=N)c4ccccn4)c3)c2)cc1)c1ccccn1	7	2.72	13	1	0.388	208	1940		Activity (Mus musculus [9]): Toxic; IC50 (Leishmania amazonensis): 123 nM; selectivity ratio [10]: 22; Activity (Mus musculus [11]): Toxic
Cl.Cl.N/C(=N\O)c1cccc(-c2cccc(-c3cccc(/C(N)=N\O)c3)c2)c1	< 1	5.6	< 1	2	11.2	8230	2550	7.25	Activity [13]: inactive
CCCCCCCCCCCCCCCCOP(=O)([O-])OCC[N+](C)(C)C [MILTEFOSINE]									inhibition in vivo at 10 mg/kg (Leishmania donovani [14]): 96%
Cl.Cl.Cl.N=C(Nc1cccc(-c2cc(Cl)cc(-c3cccc(NC(=N)c4ccccn4)c3)c2)c1)c1ccccn1	47	2.5	450	133	0.053	6	19		Activity (Mus musculus [9]): Toxic; IC50 (Leishmania amazonensis): 95 nM; selectivity ratio [10]: 26; Activity (Mus musculus [11]): Toxic
CN(C)CC(=O)O/N=C(\N)c1ccc(-c2cccc(-c3ccc(/C(N)=N\OC(=O)CN(C)C)cn3)c2)nc1	< 1	62.9	129	6	72.3	486	9840	>52	
N=C(N)c1ccc(-c2cccc(-c3ccc(C(=N)N)cn3)c2)nc1									Activity [3]: Active; Activity [7]: Active
CO/N=C(\N)c1cccc(-c2cccc(-c3cccc(/C(N)=N\OC)c3)c2)c1.Cl.Cl	< 1	20.3	2	2	24.1	9310	11300	17.25	Activity [13]: inactive
Cl.Cl.Cl.N=C(Nc1ccc(-c2cc(Cl)cc(-c3cccc(NC(=N)c4ccccn4)c3)c2)cc1)c1ccccn1	2	2.64	12	24	1.54	219	109		Activity (Mus musculus [15]): Non-toxic; inhibition in vivo at 30 mg/kg (Leishmania donovani [16]): 23%; IC50 (Leishmania amazonensis): 211 nM; selectivity ratio [10]: 13
Cl.Cl.N=C(N)c1ccc(-c2cccc(-c3ccc(C(=N)N)nc3)c2)cn1	< 1	22.3	1480	3720	43.4	15	6		Activity [3]: Active; Activity [17]: Active; MSD [6]: >60 days; MSD [18]: >60 days
Cl.N=C(N)c1ccc(-c2cccc(-c3ccc(C(=N)N)cn3)c2)nc1			> 3760	> 8820					MSD [4]: >60 days; MSD [6]: >60 days; IC50 (Plasmodium falciparum): 40 nM; IC50 [8]: 17 nM
CO/N=C(/N)c1ccc(-c2cccc(-c3ccc(/C(N)=N\OC)cc3)c2)cc1.Cl.Cl	< 1	19.2	< 2	4	92.6	> 10000	4440	>34.25	
Cl.Cl.N/C(=N/O)c1ccc(-c2cccc(-c3ccc(/C(N)=N\O)cc3)c2)cc1		> 150		> 14	> 150	> 10000	10900	>51.25	
CO/N=C(\N)c1ccc(-c2cccc(-c3ccc(/C(N)=N\OC)cn3)c2)nc1.Cl	> 1	> 150	> 42	> 6	117	3560	26300	>53.75	
